ChEMBL document CHEMBL2176968, “Identification of less lipophilic riminophenazine derivatives for the treatment of drug-resistant tuberculosis” (J Med Chem, 2012)
≈ marks a conversion by molar mass, not a printed value.

Tests used:
[1] = Cmax in BALB/c mouse at 20 mg/kg, po; format: ADME, organism-based; design: dose 20 mg/kg, route oral; settings: in vivo
[2] = Selectivity index, ratio of IC50 for african green monkey Vero cells to MIC for Mycobacterium tuberculosis H37Rv ATCC 27294; format: functional
[3] = test system: Mycobacterium tuberculosis; experiment: Antimycobacterial activity against Mycobacterium tuberculosis H37Rv ATCC 27294 after 7 days by microplate Alamar blue assay; format: functional; settings: H37Rv ATCC 27294, 168 h
Summary of the method: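 Run in 96-well plates against M. tuberculosis H37Rv using the Alamar Blue read-out. The MIC was taken as the lowest concentration giving >90% growth inhibition.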

[4] = Octanol-water partition coefficient, log P of the compound; format: physicochemical
[5] = AUC (0 to 24 hrs) in BALB/c mouse at 20 mg/kg, po; format: ADME, organism-based; design: time < 24 hr, dose 20 mg/kg, route oral; settings: plasma
[6] = Half life in BALB/c mouse at 20 mg/kg, po; format: ADME, organism-based; design: dose 20 mg/kg, route oral; settings: in vivo
[7] = test system: Mus musculus; experiment: Acute toxicity in mouse assessed as survival at 500 mg/kg, po measured for 7 days; format: organism-based; design: dose 500 mg/kg, route oral; settings: in vivo, 168 h
Summary of the method: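 Mice given one oral dose of 500 mg/kg, then observed for 7 days. The number of surviving mice was recorded.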

[8] = test system: Vero; experiment: Cytotoxicity against african green monkey Vero cells after 48 hrs by MTT assay; format: cell-based; settings: Chlorocebus sabaeus
Summary of the method: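 Vero cells were exposed to compound. The IC50 was taken as the concentration inhibiting 50% of growth relative to an untreated control.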

[9] = Acute toxicity in mouse; format: organism-based; settings: in vivo
[10] = Aqueous solubility of the compound in 100 ml buffer solution at pH 1.0; format: physicochemical
Summary of the method: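 Solubility was measured in pH 1 buffer and reported in g/100 mL.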

Row | SMILES | Cmax [1] [µg/mL] | Selectivity Index [2] | MIC [3] [mg/L] | logP [4] | AUC(0-t) at 24 h [5] [µg·h/mL] | half-life [6] [h] | Activity [7] | IC50 [8] [mg/L] | LD50 [9] [mg/kg] | solubility [10] [g]
1 | COc1ncccc1Nc1cc2nc3ccccc3n(-c3ccc(OC(F)(F)F)cc3)c-2c/c1=N\C1CCC(OC)CC1 (stereo not drawn) | 1.3 | 4000 | 0.016 (≈ 0.0271 µM) | 4.52 | 24.1 | 41.2 | Non-toxic | > 64 |  | 
2 | CC(C)/N=c1\cc2n(-c3ccc(Cl)cc3)c3ccccc3nc-2cc1Nc1ccc(Cl)cc1 [CLOFAZIMINE] | 0.38 | 572 | 0.12 (≈ 0.253 µM) | 5.34 | 6.96 | 29.7 |  | 68.6 (≈ 145 µM) | > 3000 | 
3 | CC(C)/N=c1\cc2n(-c3ccc(Cl)cc3)c3ccccc3nc-2cc1Nc1cccnc1 |  | 273 | 0.03 (≈ 0.0682 µM) |  |  |  |  | 8.2 (≈ 18.6 µM) | 422 | 
4 | COC1CCC(/N=c2\cc3n(-c4ccc(Cl)cc4)c4ccccc4nc-3cc2Nc2ccc(C)nc2)CC1 (stereo not drawn) | 1.56 | 3180 | 0.016 (≈ 0.0305 µM) | 4.11 | 22.1 | 16.1 | Non-toxic | 50.9 (≈ 97.1 µM) |  | 
5 | COc1ncccc1Nc1cc2nc3ccccc3n(-c3ccc(Br)cc3)c-2c/c1=N\C1CCOCC1 |  | 3200 | 0.02 (≈ 0.0359 µM) |  |  |  | Non-toxic | > 64 |  | 
6 | COC1CCC(/N=c2\cc3n(-c4ccc(Cl)cc4)c4ccccc4nc-3cc2Nc2cccnc2C)CC1 (stereo not drawn) |  | 3195 | 0.011 (≈ 0.021 µM) |  |  |  | Toxic | 35.1 (≈ 67.1 µM) |  | 
7 | COc1ncccc1Nc1cc2nc3ccccc3n(-c3ccc(C(F)(F)F)cc3)c-2c/c1=N\C1CCC(OC)CC1 (stereo not drawn) |  | 4000 | 0.016 (≈ 0.0279 µM) |  |  |  | Non-toxic | > 64 |  | 
8 | COC1CCC(/N=c2\cc3n(-c4ccc(F)cc4)c4ccccc4nc-3cc2Nc2cccnc2C)CC1 (stereo not drawn) |  | 3368 | 0.019 (≈ 0.0374 µM) |  |  |  | Toxic | > 64 |  | 
9 | COc1ncccc1Nc1cc2nc3ccccc3n(-c3ccc(C(F)(F)F)cc3)c-2c/c1=N\C(C)C |  | 2207 | 0.029 (≈ 0.0576 µM) |  |  |  | Non-toxic | > 64 |  | 
10 | Cc1ncccc1Nc1cc2nc3ccccc3n(-c3ccc(C(F)(F)F)cc3)c-2c/c1=N\C1CCOCC1 |  | 5818 | 0.011 (≈ 0.0208 µM) |  |  |  | Toxic | > 64 |  | 
11 | COc1ncccc1Nc1cc2nc3ccccc3n(-c3ccc(C(F)(F)F)cc3)c-2c/c1=N\C1CCOCC1 |  | 4000 | 0.016 (≈ 0.0293 µM) |  |  |  | Non-toxic | > 64 |  | 
12 | COc1ncccc1Nc1cc2nc3ccccc3n(-c3ccc(Cl)cc3)c-2c/c1=N\C1CCOCC1 | 2.01 | 4000 | 0.016 (≈ 0.0312 µM) | 4.15 | 33.1 | 6.62 | Non-toxic | > 64 |  | 
13 | COc1ncccc1Nc1cc2nc3ccccc3n(-c3ccc(F)cc3)c-2c/c1=N\C1CCC(OC)CC1 (stereo not drawn) | 3.65 | 4000 | 0.016 (≈ 0.0306 µM) | 4.82 | 45.4 | 7.9 | Non-toxic | > 64 |  | 
14 | COc1ncccc1Nc1cc2nc3ccccc3n(-c3ccc(Cl)cc3)c-2c/c1=N\C1CCC(OC)CC1 (stereo not drawn) | 3.01 | 4000 | 0.016 (≈ 0.0296 µM) | 3.74 | 43.9 | 7 | Non-toxic | > 64 |  | 
15 | COc1ncccc1Nc1cc2nc3ccccc3n(-c3ccc(F)cc3)c-2c/c1=N\C(C)C | 3.02 | 2133 | 0.03 (≈ 0.0661 µM) | 4.07 | 52.4 | 17.5 | Non-toxic | > 64 |  | 0.7
16 | Cc1ncccc1Nc1cc2nc3ccccc3n(-c3ccc(F)cc3)c-2c/c1=N\C1CCOCC1 |  | 2462 | 0.026 (≈ 0.0542 µM) |  |  |  | Toxic | > 64 |  | 
